Experimental data reported in ChEMBL document CHEMBL2375304, “Synthesis and anticancer activity of novel 2-pyridyl hexahyrocyclooctathieno[2,3-d]pyrimidine derivatives” (2013).

Key:
Type in all cases: functional
A549 = experiment: Growth inhibition of human A549/ATCC cells after 48 hrs by Sulforhodamine B assay; settings: A549, 48 h
In short: (§1)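 Five-concentration SRB assay using 10-fold or ½-log serial dilutions from a DMSO stock. Exposure is 48 h at 37 °C in 5% CO2 after 24 h preincubation. TCA fixation is followed by SRB staining and a reading at 515 nm. Percentage growth is computed from time-zero, control and treated absorbances. GI50 is the concentration where [(Ti−Tz)/(C−Tz)]×100 = 50, read from the plot against log concentration.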

SF-539 = experiment: Growth inhibition of human SF539 cells after 48 hrs by Sulforhodamine B assay; settings: SF-539, 48 h
In short: (§2)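 Cells were preincubated 24 h at 37 °C, 5% CO2, and a time-zero plate was TCA-fixed. Five concentrations were made by serial dilution from a DMSO stock (400-fold the top concentration) and incubated 48 h. Adherent cells were fixed with 10% final TCA and suspension cells with 16%. Plates were stained with 0.4% SRB and read at 515 nm. GI50 is the concentration giving 50% reduction in net protein increase versus control.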

HCT-15 = experiment: Growth inhibition of human HCT15 cells after 48 hrs by Sulforhodamine B assay; settings: HCT-15, 48 h; in short: as §1
RXF 393 = experiment: Growth inhibition of human RXF393 cells after 48 hrs by Sulforhodamine B assay; settings: RXF 393, 48 h; in short: as §2
IGROV-1 [1] = experiment: Growth inhibition of human IGROV1 cells after 48 hrs by Sulforhodamine B assay; settings: IGROV-1, 48 h; in short: as §1
CAKI-1 = experiment: Growth inhibition of human CAKI-1 cells after 48 hrs by Sulforhodamine B assay; settings: CAKI-1, 48 h; in short: as §1
TK-10 = experiment: Growth inhibition of human TK10 cells after 48 hrs by Sulforhodamine B assay; settings: TK-10, 48 h
In short: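 Five-concentration stage in the […]-cell-line panel, using 10-fold or ½-log serial dilutions made from a DMSO stock (400-fold). Cells were preincubated 24 h at 37 °C, then drug-exposed 48 h. A time-zero plate was fixed with TCA at dosing, adherent cells were fixed with cold TCA (10% final), and protein was stained with SRB, absorbance 515 nm. GI50 was where [(Ti−Tz)/(C−Tz)]×100 = 50, from the percent growth vs log concentration plot, expressed as log10 GI50.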

RPMI-8226 = experiment: Growth inhibition of human RPMI8226 cells after 48 hrs by Sulforhodamine B assay; settings: RPMI-8226, 48 h; in short: as §2
PC-3 = experiment: Growth inhibition of human PC3 cells after 48 hrs by Sulforhodamine B assay; settings: PC-3, 48 h; in short: as §2
OVCAR-5 [2] = experiment: Growth inhibition of human OVCAR5 cells after 48 hrs by Sulforhodamine B assay; settings: OVCAR-5, 48 h; in short: as §2
NCI-H322M = experiment: Growth inhibition of human NCI-H322M cells after 48 hrs by Sulforhodamine B assay; in short: as §2
NCI-H23 = experiment: Growth inhibition of human NCI-H23 cells after 48 hrs by Sulforhodamine B assay; settings: NCI-H23, 48 h; in short: as §2
786-0 = experiment: Growth inhibition of human 786-0 cells after 48 hrs by Sulforhodamine B assay; settings: 786-0, 48 h; in short: as §1
OVCAR-3 = experiment: Growth inhibition of human OVCAR3 cells after 48 hrs by Sulforhodamine B assay; settings: OVCAR-3, 48 h; in short: as §2
OVCAR-8 = experiment: Growth inhibition of human OVCAR8 cells at 10^-5 M after 48 hrs by Sulforhodamine B assay relative to control; settings: OVCAR-8, 48 h, read-out: GI
In short: (§3)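 Single-dose primary screen at 10⁻⁵ M across 49 lines. Cells were plated 24 h beforehand, with a TCA-fixed time-zero plate, then exposed 48 h at 37 °C, 5% CO2. Cells were fixed with cold TCA, stained with SRB and read at 515 nm. Percent growth was calculated against time-zero and untreated-control absorbances.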

MDA-MB-435 = experiment: Growth inhibition of human MDA-MB-435 cells at 10^-5 M after 48 hrs by Sulforhodamine B assay relative to control; settings: MDA-MB-435, 48 h, read-out: GI
In short: (§4)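 Single-dose screen at 10⁻⁵ M. Cells are preincubated 24 h at 37 °C in 5% CO2, then exposed to the compound, diluted from a DMSO stock into medium with gentamicin, for 48 h. Adherent cells are fixed with cold TCA (final 10%) and suspension cells with TCA (final 16%). Cells are stained with 0.4% SRB in 1% acetic acid and bound dye is read at 515 nm. Percent growth inhibition is taken against control wells and time-zero plates.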

K562 = experiment: Growth inhibition of human K562 cells at 10^-5 M after 48 hrs by Sulforhodamine B assay relative to control; settings: K562, 48 h, read-out: GI; in short: as §4
Hs-578T = experiment: Growth inhibition of human Hs578T cells at 10^-5 M after 48 hrs by Sulforhodamine B assay relative to control; settings: read-out: GI; in short: as §4
COLO 205 = experiment: Growth inhibition of human COLO205 cells at 10^-5 M after 48 hrs by Sulforhodamine B assay relative to control; settings: COLO 205, 48 h, read-out: GI; in short: as §4
MDA-MB-468 = experiment: Growth inhibition of human MDA-MB-468 cells at 10^-5 M after 48 hrs by Sulforhodamine B assay relative to control; settings: MDA-MB-468, 48 h, read-out: GI; in short: as §3
SF-268 = experiment: Growth inhibition of human SF268 cells at 10^-5 M after 48 hrs by Sulforhodamine B assay relative to control; settings: SF-268, 48 h, read-out: GI; in short: as §3
SK-MEL-28 = experiment: Growth inhibition of human SK-MEL-28 cells at 10^-5 M after 48 hrs by Sulforhodamine B assay relative to control; settings: SK-MEL-28, 48 h, read-out: GI; in short: as §3
MCF7 = experiment: Growth inhibition of human MCF7 cells at 10^-5 M after 48 hrs by Sulforhodamine B assay relative to control; settings: MCF7, 48 h, read-out: GI; in short: as §4
[3] = Growth inhibition of human HCC2998 cells at 10^-5 M after 48 hrs by Sulforhodamine B assay relative to control; settings: HCC 2998, 48 h, read-out: GI; in short: as §4
IGROV-1 [4] = experiment: Growth inhibition of human IGROV1 cells at 10^-5 M after 48 hrs by Sulforhodamine B assay relative to control; settings: IGROV-1, 48 h, read-out: GI; in short: as §4
OVCAR-5 [5] = experiment: Growth inhibition of human OVCAR5 cells at 10^-5 M after 48 hrs by Sulforhodamine B assay relative to control; settings: OVCAR-5, 48 h, read-out: GI; in short: as §3
OVCAR-4 = experiment: Growth inhibition of human OVCAR4 cells at 10^-5 M after 48 hrs by Sulforhodamine B assay relative to control; settings: OVCAR-4, 48 h, read-out: GI; in short: as §3
HL-60(TB) = experiment: Growth inhibition of human HL-60(TB) cells at 10^-5 M after 48 hrs by Sulforhodamine B assay relative to control; settings: HL-60, 48 h, read-out: GI
In short: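 First-stage single-dose screen at 10⁻⁵ M. Cells pre-incubated 24 h at 37 °C, 5% CO2, then exposed to drug for 48 h. Settled cells fixed with TCA (final 16%), SRB-stained and read at 515 nm. Percentage growth inhibition is derived from treated, untreated control and time-zero absorbances.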

Structure (SMILES) | inhibition of growth at 10 µM (OVCAR-8) [%] | inhibition of growth at 10 µM (MDA-MB-435) [%] | inhibition of growth at 10 µM (K562) [%] | inhibition of growth at 10 µM (Hs-578T) [%] | inhibition of growth at 10 µM (COLO 205) [%] | inhibition of growth at 10 µM (MDA-MB-468) [%] | inhibition of growth at 10 µM (SF-268) [%] | inhibition of growth at 10 µM (SK-MEL-28) [%] | inhibition of growth at 10 µM (MCF7) [%] | inhibition of growth at 10 µM [3] [%] | inhibition of growth at 10 µM (IGROV-1 [4]) [%] | inhibition of growth at 10 µM (OVCAR-5 [5]) [%] | inhibition of growth at 10 µM (OVCAR-4) [%] | inhibition of growth at 10 µM (HL-60(TB)) [%] | also measured
O=c1[nH]c(-c2ccncc2)nc2sc3c(c12)CCCCCC3 |  |  |  |  |  |  |  |  |  |  |  |  |  |  | GI50 (A549): > 100 µM; GI50 (SF-539): > 100 µM; GI50 (HCT-15): > 100 µM; GI50 (RXF 393): > 100 µM; GI50 (IGROV-1 [1]): > 100 µM; GI50 (CAKI-1): > 100 µM; GI50 (TK-10): > 100 µM; GI50 (RPMI-8226): > 100 µM; GI50 (PC-3): > 100 µM; GI50 (OVCAR-5 [2]): > 100 µM; GI50 (NCI-H322M): > 100 µM; GI50 (NCI-H23): > 100 µM; GI50 (786-0): > 100 µM; GI50 (OVCAR-3): > 100 µM
c1ccc(N2CCN(c3nc(-c4ccccn4)nc4sc5c(c34)CCCCCC5)CC2)cc1 | 44.5 | 34.2 | 79.2 | 6.17 | 26.3 | 30.1 | 20.4 | 7.85 | 89.2 | 13.7 | 62.9 | 36.8 | 44 |  | 
c1ccc(-c2nc(N3CCOCC3)c3c4c(sc3n2)CCCCCC4)nc1 |  |  |  |  |  |  |  |  |  |  |  |  |  |  | GI50 (A549): 3.55 µM; GI50 (SF-539): 12.9 µM; GI50 (HCT-15): 3.39 µM; GI50 (RXF 393): 8.32 µM; GI50 (IGROV-1 [1]): 3.16 µM; GI50 (CAKI-1): 2.29 µM; GI50 (TK-10): 9.33 µM; GI50 (RPMI-8226): 2.14 µM; GI50 (PC-3): 2.69 µM; GI50 (OVCAR-5 [2]): 10.2 µM; GI50 (NCI-H322M): 5.5 µM; GI50 (NCI-H23): 6.03 µM; GI50 (786-0): 11.7 µM; GI50 (OVCAR-3): 4.57 µM
COc1ccc(N2CCN(c3nc(-c4ccncc4)nc4sc5c(c34)CCCCCC5)CC2)cc1 | 5.9 | 4.86 | 23.2 | -5.59 | 5.76 | 0.83 | 2.5 | -5.27 | 18.1 | -11.5 | 3.43 | 2.26 | 11.1 | 15.2 | 
c1ccc(N2CCN(c3nc(-c4ccncc4)nc4sc5c(c34)CCCCCC5)CC2)cc1 | 8.55 | 2.52 | 7.55 | -12.9 | -1.65 | 3.79 | -1.33 | -15 | 2.49 | -14 | 0.86 | 1.59 | 0.34 | 2.53 | 
CN1CCN(c2nc(-c3ccccn3)nc3sc4c(c23)CCCCCC4)CC1 | -1.5 | 4.89 | 20 | 6.23 | 0.37 | 5.4 | -1.9 | -5.08 | 50.4 | 4.02 | 6.64 | 2.04 | 16 | 4.37 | 
Clc1nc(-c2ccncc2)nc2sc3c(c12)CCCCCC3 | -1.87 | 3.14 | 13.6 | 6.64 | -16.6 | 39.6 | 0.85 | -4.12 | 3.18 | -12.3 | 7.04 | -5.24 | 14.8 | 3.12 | 
COc1ccc(N2CCN(c3nc(-c4ccccn4)nc4sc5c(c34)CCCCCC5)CC2)cc1 |  |  |  |  |  |  |  |  |  |  |  |  |  |  | GI50 (A549): 3.24 µM; GI50 (SF-539): 67.6 µM; GI50 (HCT-15): 4.27 µM; GI50 (RXF 393): > 100 µM; GI50 (IGROV-1 [1]): 5.37 µM; GI50 (CAKI-1): 5.37 µM; GI50 (TK-10): > 100 µM; GI50 (RPMI-8226): 3.72 µM; GI50 (PC-3): 3.31 µM; GI50 (OVCAR-5 [2]): 51.3 µM; GI50 (NCI-H322M): 5.5 µM; GI50 (NCI-H23): 17 µM; GI50 (786-0): 8.51 µM; GI50 (OVCAR-3): 8.71 µM
Clc1nc(-c2ccccn2)nc2sc3c(c12)CCCCCC3 | 12.9 | 8.64 | 20.2 | 8.7 | -14.6 | 184 | 5.35 | 10.7 | 46 | 36.6 | 10.2 | -7.94 | 14.3 | 3.98 | 
c1cc(-c2nc(N3CCOCC3)c3c4c(sc3n2)CCCCCC4)ccn1 | 15.3 | 0.03 | 29.3 | -13.3 | -0.84 | 11.8 | 4.06 | -7.03 | 28.5 | -8.59 | 1.53 | -1.32 | 22.7 | 24.6 | 
NNc1nc(-c2ccncc2)nc2sc3c(c12)CCCCCC3 | 2.51 | 1.01 | 24.7 | -13.7 | 2.31 | 20.1 | -17.8 | 4.94 | 5.87 | -16 | -16.5 | -0.54 | 18.7 | 16.4 | 
